ChEMBL document CHEMBL1139903, “Formation of an enolate intermediate is required for the reaction catalyzed by 3-hydroxyacyl-CoA dehydrogenase” (Bioorg Med Chem Lett, 2007)
Values belong to the molecule of their own block, whether it stands above or below them.

How the values were obtained:
Rattus norvegicus [1] = species: Rattus norvegicus; assay: Activity of rat 3-hydroxyacyl-CoA dehydrogenase N208A mutant
How it was run: (§1)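 Rat liver HAD enzymes (wild-type, Asn208Ala, Ser137Ala) were incubated with 3-hydroxyacyl-CoA substrates or fluorinated analogs and NAD⁺ cofactor, so the forward reaction oxidizes the 3-hydroxyl to a keto group while NAD⁺ is reduced to NADH. Kinetic studies derived parameters including Vmax.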

Rattus norvegicus [2] = species: Rattus norvegicus; assay: Activity of rat 3-hydroxyacyl-CoA dehydrogenase S137A mutant; how it was run: as §1
[3] = substrate: CCC/C=C/C(O)CC(=O)SCCNC(=O)CCNC(=O)[C@H](O)C(C)(C)COP(=O)(O)OP(=O)(O)OC[C@H]1O[C@@H](n2cnc3c(N)ncnc32)[C@H](O)[C@@H]1OP(=O)(O)O; assay: (§2) Activity of rat 3-hydroxyacyl-CoA dehydrogenase; how it was run: as §1
[4] = substrate: CCC/C=C/C(O)C(F)C(=O)SCCNC(=O)CCNC(=O)[C@H](O)C(C)(C)COP(=O)(O)OP(=O)(O)OC[C@H]1O[C@@H](n2cnc3c(N)ncnc32)[C@H](O)[C@@H]1OP(=O)(O)O; assay: as §2; how it was run: as §1
[5] = substrate: CCCCCC(O)C(F)C(=O)SCCNC(=O)CCNC(=O)[C@H](O)C(C)(C)COP(=O)(O)OP(=O)(O)OC[C@H]1O[C@@H](n2cnc3c(N)ncnc32)[C@H](O)[C@@H]1OP(=O)(O)O; assay: as §2; how it was run: as §1
[6] = substrate: CCCCCC(O)CC(=O)SCCNC(=O)CCNC(=O)[C@H](O)C(C)(C)COP(=O)(O)OP(=O)(O)OC[C@H]1O[C@@H](n2cnc3c(N)ncnc32)[C@H](O)[C@@H]1OP(=O)(O)O; assay: as §2; how it was run: as §1

Molecule: CCCCCC(O)CC(=O)SCCNC(=O)CCNC(=O)[C@H](O)C(C)(C)COP(=O)(O)OP(=O)(O)OC[C@H]1O[C@@H](n2cnc3c(N)ncnc32)[C@H](O)[C@@H]1OP(=O)(O)O (some centres not stated)
Km (Rattus norvegicus [1]): 46.8 µM | Vmax (Rattus norvegicus [1]): 0.28 µmol/min/mg

B1: Peroxisomal multifunctional enzyme type 2 (Rattus norvegicus), P97852 (protein)
chain: MASPLRFDGRVVLVTGAGGGLGRAYALAFAERGALVVVNDLGGDFKGVGKGSSAADKVVEEIRRRGGKAVANYDSVEAGEKLVKTALDTFGRIDVVVNNAGILRDRSFSRISDEDWDIIQRVHLRGSFQVTRAAWDHMKKQNYGRIIMTASASGIYGNFGQANYSAAKLGLLGLANTLVIEGRKNNIHCNTIAPNAGSRMTETVMPEDLVEALKPEYVAPLVLWLCHESCEENGGLFEVGAGWIGKLRWERTLGAIVRKRNQPMTPEAVRDNWVKICDFSNASKPKSIQESTGGIIEVLHKIDSEGISQNHTGQVASADASGFAGVVGHKLPSFSSSYTELQCIMYALGVGASVKNPKDLKFVYEGSADFSCLPTFGVIVAQKSLMSGGLAEVPGLSINFAKVLHGEQYLELYKPLPRSGELKCEAVIADILDKGSGIVIVMDVYSYSGKELICYNQFSVFVVGSGGFGGKRTSEKLKAAVAVPSRPPDAVLRDTTSLNQAALYRLSGDSNPLHIDPSFASIAGFEKPILHGLCTFGFSARHVLQQFADNDVSRFKAIKVRFAKPVYPGQTLQTEMWKEGNRIHFQTKVQETGDIVISNAYVDLVPTSGVSAQTPSEGGALQSALVFGEIGRRLKDVGREVVKKVNAVFEWHITKNGNVAAKWTIDLKNGSGEVYQGPAKGSADTTITISDEDFMEVVLGKLNPQNAFFSGRLKARGNIMLSQKLQMILKDYAKL
Km [3]: 20 µM | Vmax [3]: 21.8 µmol/min/mg | Km [4]: 46.8 µM | Vmax [4]: 11.7 µmol/min/mg | Km [5]: 69.3 µM | Km [6]: 34.6 µM | Vmax [6]: 10.5 µmol/min/mg

Results, then the molecule that gave them:

Km (Rattus norvegicus [1]): 44.9 µM | Vmax (Rattus norvegicus [1]): 0.1 µmol/min/mg | Km (Rattus norvegicus [2]): 55.7 µM | Vmax (Rattus norvegicus [2]): 0.17 µmol/min/mg
Molecule: CCC/C=C/C(O)C(F)C(=O)SCCNC(=O)CCNC(=O)[C@H](O)C(C)(C)COP(=O)(O)OP(=O)(O)OC[C@H]1O[C@@H](n2cnc3c(N)ncnc32)[C@H](O)[C@@H]1OP(=O)(O)O (some centres not stated)

Km (Rattus norvegicus [1]): 49.6 µM | Vmax (Rattus norvegicus [1]): 1.08 µmol/min/mg | Km (Rattus norvegicus [2]): 53.2 µM | Vmax (Rattus norvegicus [2]): 0.46 µmol/min/mg
Molecule: CCC/C=C/C(O)CC(=O)SCCNC(=O)CCNC(=O)[C@H](O)C(C)(C)COP(=O)(O)OP(=O)(O)OC[C@H]1O[C@@H](n2cnc3c(N)ncnc32)[C@H](O)[C@@H]1OP(=O)(O)O (some centres not stated)
